Test results published in ChEMBL document CHEMBL1145774, “Synthesis and biological effects of novel 2-amino-3-naphthoylthiophenes as allosteric enhancers of the A1 adenosine receptor” (J Med Chem, 2003).

Columns and labels:
[1] = target: T1, Adenosine receptor A1 (Homo sapiens) (UniProt P30542); assay: Percent change in cAMP content of CHO (Chinese hamster ovary) cells expressing human Adenosine A1 receptor at 0.01 uM; assay type: functional, cell-based
T1 sequence (whole entry): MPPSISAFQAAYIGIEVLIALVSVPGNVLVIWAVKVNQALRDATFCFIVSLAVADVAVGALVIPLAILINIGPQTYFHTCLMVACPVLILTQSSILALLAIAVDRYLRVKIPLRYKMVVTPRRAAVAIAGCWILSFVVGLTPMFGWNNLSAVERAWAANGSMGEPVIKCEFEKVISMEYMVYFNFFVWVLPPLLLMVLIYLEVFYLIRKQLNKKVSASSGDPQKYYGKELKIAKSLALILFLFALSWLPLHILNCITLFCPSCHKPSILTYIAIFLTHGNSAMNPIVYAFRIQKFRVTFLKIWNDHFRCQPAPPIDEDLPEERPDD
Method in brief: (§1)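 CHO cells stably expressing human A1 receptor (~8000 fmol/mg protein) were grown in Ham's F-12 with 10% FBS and G-418 for 48 h to confluence. HCl (50 mM final) stopped the reaction, and cAMP was measured by radioimmunoassay. Values are % change versus no-compound control, mean ± SEM of six experiments.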

[2] = target: T1, Adenosine receptor A1 (Homo sapiens); assay: Percent change in cAMP content of CHO (Chinese hamster ovary) cells expressing human Adenosine A1 receptor at 10 uM; assay type: functional, cell-based; method in brief: as §1
[3] = target: T1, Adenosine receptor A1 (Homo sapiens); assay: Percent change in cAMP content of CHO (Chinese hamster ovary) cells expressing human Adenosine A1 receptor at 0.1 uM; assay type: functional, cell-based; method in brief: as §1
[4] = target: T1, Adenosine receptor A1 (Homo sapiens); assay: Percent change in cAMP content of CHO (Chinese hamster ovary) cells expressing human Adenosine A1 receptor at 1 uM; assay type: functional, cell-based; method in brief: as §1
[5] = target: T1, Adenosine receptor A1 (Homo sapiens); assay: Ability to displace the binding of [3H]DPCPX to the ligand binding site of CHO:hA1 (human Adenosine A1 receptor) at concentration of 10 uM
Method in brief: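 Membranes came from hypotonic lysis of CHO:hA1 cells, a 100 000g pellet and ADA 2 U/mL treatment for 30 min at 37 °C. Membranes (100 µg protein) were incubated with 1 nM [3H]DPCPX in Tris-HCl pH 7.4 for 150 min at 25 °C, with compound added from DMSO (1% final). Nonspecific binding was taken with 1 µM DPCPX, and bound ligand was separated on GF/B filters.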

[6] = target: Adenosine receptor A2a (Homo sapiens) (UniProt P29274); assay: Ability to displace the binding of [3H]-ZM 241385, to the ligand binding site of CHO:hA2A (human Adenosine A2A receptor) at concentration of 10 uM
Chain of Adenosine receptor A2a (Homo sapiens) (P29274 whole entry): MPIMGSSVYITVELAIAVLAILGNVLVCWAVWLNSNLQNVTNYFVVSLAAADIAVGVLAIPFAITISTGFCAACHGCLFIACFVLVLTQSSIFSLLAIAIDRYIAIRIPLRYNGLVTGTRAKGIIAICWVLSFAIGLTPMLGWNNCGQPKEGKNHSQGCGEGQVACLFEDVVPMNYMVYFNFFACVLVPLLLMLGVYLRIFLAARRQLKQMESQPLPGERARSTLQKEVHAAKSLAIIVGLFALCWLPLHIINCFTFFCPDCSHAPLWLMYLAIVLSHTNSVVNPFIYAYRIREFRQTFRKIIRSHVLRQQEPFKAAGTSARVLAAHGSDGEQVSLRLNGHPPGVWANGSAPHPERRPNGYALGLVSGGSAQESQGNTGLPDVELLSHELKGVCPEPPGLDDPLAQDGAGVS
Method in brief: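 CHO:hA2A membranes (100 µg protein, ADA-treated) were incubated with 2 nM [3H]ZM 241385 in Tris-HCl with MgCl2, pH 7.4, for 60 min at 4 °C, with compound from DMSO (1% final). Nonspecific binding was taken with 1 µM ZM241385. After filtration, results are % displacement by 10 µM compound, ±STD, n = 3.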

[7] = target: T2, Adenosine receptor A3 (Homo sapiens) (UniProt P0DMS8); assay: Ability to displace the binding of [3H]-MRE 3008-F20 to the ligand binding site of CHO:hA3 (human Adenosine receptor) at concentration of 10 uM
T2 sequence (whole entry): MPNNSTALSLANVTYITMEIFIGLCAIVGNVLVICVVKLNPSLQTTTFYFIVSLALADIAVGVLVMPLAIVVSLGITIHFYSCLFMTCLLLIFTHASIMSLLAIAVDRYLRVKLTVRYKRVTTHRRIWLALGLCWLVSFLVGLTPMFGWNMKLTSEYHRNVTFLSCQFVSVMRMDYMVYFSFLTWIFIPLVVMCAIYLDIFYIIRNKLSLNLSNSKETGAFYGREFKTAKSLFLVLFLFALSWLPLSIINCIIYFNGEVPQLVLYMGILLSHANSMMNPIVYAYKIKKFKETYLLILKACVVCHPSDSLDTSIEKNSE
Method in brief: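 Assays used 2 nM [3H]MRE 3008F20 on CHO:hA3 membranes (100 µg protein, ADA-treated) for 150 min at 4 °C, in Tris-HCl with MgCl2 and 1 mM EDTA, pH 7.4, with compound from DMSO (1% final). Bound ligand was separated by filtration. Results are % displacement by 10 µM compound, ±STD, n = 3.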

Structure (SMILES) | Change [1] | Change [2] | Change [3] | Change [4] | inhibition [5] | inhibition [6] | inhibition [7]
Nc1sc2c(c1C(=O)c1ccc3c(c1)Cc1ccccc1-3)CCN(Cc1ccccc1)C2 | 4% | -1% | -7% | 8% | – | – | –
Cc1sc(N)c(C(=O)c2ccc(Br)c3ccccc23)c1C | -8% | -60% | -1% | -2% | – | – | –
Cc1sc(N)c(C(=O)c2ccc(I)c3ccccc23)c1C | -5% | -63% | -3% | -19% | – | – | –
COc1ccc(C2SCc3c(sc(N)c3C(=O)c3cccc4ccccc34)S2)cc1 (configuration not stated) | 18% | 6% | 16% | 4% | – | – | –
Nc1sc2c(c1C(=O)c1ccc(Cl)c3ccccc13)CCN(Cc1ccccc1)C2 | 3% | -21% | -1% | -7% | – | – | –
Nc1sc2c(c1C(=O)c1ccc3ccccc3c1)CCN(Cc1ccc(F)cc1)C2 | -11% | -8% | -9% | -2% | – | – | –
Nc1sc2c(c1C(=O)c1cccc3ccccc13)CCC(Cc1ccccc1)C2 (configuration not stated) | -8% | -21% | -7% | -14% | – | – | –
COc1ccc(C(=O)c2c(N)sc3c2CCN(Cc2ccccc2)C3)c2ccccc12 | -0% | -12% | 11% | 3% | – | – | –
Nc1sc2c(c1C(=O)c1ccc3ccccc3c1)CCC(c1ccccc1)C2 (configuration not stated) | -8% | 33% | 5% | 31% | – | – | –
Nc1sc2c(c1C(=O)c1ccc(I)c3ccccc13)CCN(Cc1ccccc1)C2 | -6% | -13% | 1% | -6% | – | – | –
Nc1sc2c(c1C(=O)c1ccc(Br)c3ccccc13)CCN(Cc1ccccc1)C2 | 18% | -42% | -5% | -12% | – | – | –
Nc1sc2c(c1C(=O)c1ccc3ccccc3c1)CCN(Cc1ccccc1Cl)C2 | -10% | -17% | -20% | -10% | – | – | –
Cc1sc(N)c(C(=O)c2ccc(C)c3ccccc23)c1C | -5% | -51% | -8% | -32% | – | – | –
Nc1sc2c(c1C(=O)c1ccc3ccccc3c1)CCN(Cc1ccccc1F)C2 | -3% | -31% | -3% | -10% | 3% | -0% | -0%
Nc1sc2c(c1C(=O)c1cccc3ccccc13)CCN(Cc1ccccc1)C2 | -21% | 19% | -7% | -25% | – | – | –
Cc1sc(N)c(C(=O)c2ccc3c(c2)Cc2ccccc2-3)c1C | -4% | -19% | -17% | -10% | – | – | –
Nc1sc2c(c1C(=O)c1ccc3ccccc3c1)CCC(Cc1ccccc1)C2 (configuration not stated) | 7% | 28% | 10% | -9% | – | – | –
Nc1sc2c(c1C(=O)c1ccc3ccccc3c1)CCN(Cc1ccc([N+](=O)[O-])cc1)C2 | 8% | 26% | 12% | 26% | – | – | –
Nc1sc2c(c1C(=O)c1ccc3ccccc3c1)CCN(Cc1cccnc1)C2 | -8% | 56% | -12% | 41% | – | – | –
Nc1sc2c(c1C(=O)c1ccc3ccccc3c1)CCN(Cc1ccc(Cl)cc1)C2 | -6% | -6% | -8% | -21% | – | – | –
Nc1sc2ccccc2c1C(=O)c1cccc2ccccc12 | 17% | -37% | 9% | 1% | 13.5% | -0% | 19%
Cc1sc(N)c(C(=O)c2ccc(Cl)c3ccccc23)c1C | 12% | -56% | -18% | -47% | – | – | –
COc1ccc(CN2CCc3c(sc(N)c3C(=O)c3ccc4ccccc4c3)C2)c(OC)c1OC | -3% | 5% | -1% | -10% | – | – | –
COc1ccc(C(=O)c2c(N)sc(C)c2C)c2ccccc12 | 9% | -38% | 3% | -5% | – | – | –
Cc1sc(N)c(C(=O)c2ccc3ccccc3c2)c1C | -1% | -28% | -4% | -8% | -0% | -0% | -0%
Cc1ccc(C(=O)c2c(N)sc3c2CCN(Cc2ccccc2)C3)c2ccccc12 | -0% | -34% | -7% | -13% | – | – | –
Nc1sc2c(c1C(=O)c1ccc3ccccc3c1)CCN(Cc1cccc(Cl)c1)C2 | 9% | -3% | -12% | 7% | – | – | –

Further lines, results first:

Change [1] | Change [2] | Change [3] | Change [4] | inhibition [5] | inhibition [6] | inhibition [7] | Structure (SMILES)
9% | -48% | 4% | -17% | – | – | – | Cc1ccc(C(=O)c2c(N)sc3c2CCC3)c2ccccc12
7% | 3% | 6% | 7% | – | – | – | Nc1sc2c(c1C(=O)c1ccc3c(c1)Cc1ccccc1-3)CCCC2
4% | -22% | -3% | -9% | – | – | – | Cc1sc(N)c(C(=O)c2cc(C)c3ccccc3c2)c1C
-1% | -9% | 1% | -5% | – | – | – | Cc1cc(C(=O)c2c(N)sc3c2CCN(Cc2ccccc2)C3)cc2ccc(Cl)cc12
4% | -17% | -14% | -6% | – | – | – | Cc1cc(C(=O)c2c(N)sc3c2CCC3)cc2ccc(Cl)cc12
-0% | -13% | 1% | -11% | – | – | – | Cc1cc(C(=O)c2c(N)sc3c2CCCC3)cc2ccc(Cl)cc12
-0% | -34% | -7% | -13% | 6% | -0% | -0% | Cc1cc(C(=O)c2c(N)sc3c2CCC3)cc2ccccc12
-3% | -9% | -15% | -6% | – | – | – | Nc1sc2c(c1C(=O)c1ccc3c(c1)Cc1ccccc1-3)CCC2
17% | -45% | 13% | -21% | – | – | – | Cc1ccc(C(=O)c2c(N)sc3c2CCCC3)c2ccccc12
-6% | -35% | -3% | -8% | 19% | -0% | 57% | COc1ccc(C(=O)c2c(N)sc3c2CCC3)c2ccccc12
-0% | -16% | 2% | -0% | – | – | – | Cc1cc(C(=O)c2c(N)sc3c2CCN(Cc2ccccc2)C3)cc2ccccc12
-0% | -24% | -0% | -18% | 4% | -0% | -0% | Cc1sc(N)c(C(=O)c2cc(C)c3cc(Cl)ccc3c2)c1C
5% | -17% | 5% | -3% | – | – | – | COc1ccc(C(=O)c2c(N)sc3c2CCCC3)c2ccccc12
-7% | -20% | -9% | -8% | – | – | – | Cc1cc(C(=O)c2c(N)sc3c2CCCC3)cc2ccccc12
